# Bioassay records (PubChem BioAssay)
# This excerpt belongs to a sample that is enriched for hits.
# XBP1 UPR activ: activators of adaptive arm of unfolded protein response (XBP1); activation, % at 20 µM; CHO-XBP1 luciferase reporter, IRE1-XBP1 UPR activation, luminescence; percent of tunicamycin response, DMSO as zero; hit rate 0.33% among 330,000;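 active = versus positive control, 20 µM dose yields 30% or more activation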;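 note: 100% = tunicamycin at 10 µg/mL and 0% = DMSO only wells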
#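 Material: CHO cell line with stable XBP1 luciferase reporter; buffer or medium: F12 medium containing 10% fetal bovine serum; compound: single point, 20 µM final compound, 1% DMSO; incubation: 6 h treatment, 37 °C; measured by: glow luminescence from Steady-Glo reagent; evaluation: activation, % of tunicamycin; control set: tunicamycin high, DMSO low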
# CHOP UPR activ: activators of apoptotic arm of unfolded protein response (CHOP). CHO-CHOP luciferase reporter, UPR activation, luminescence; percent of tunicamycin response over DMSO baseline. activation, % at 10 µM. hit rate 0.34% among 330,000. AID 449763;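 active = at 10 µM dose, activation of 40% or more, normalized to positive control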;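 note: 100% = tunicamycin at 10 µg/mL and 0% = DMSO alone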
#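 Evaluation: % reporter activation, DMSO baseline versus tunicamycin full activation; System: CHO-CHOP luciferase reporter cell line; Input: 500 cells/well; Incubation: 6 h compound treatment, 37 °C; Measured by: Steady-Glo luciferase luminescence; Dosing: one dose, 10 µM in 0.5% DMSO; Buffer or medium: F12 medium, 10% FBS; Benchmarks: positive tunicamycin 10 µg/mL, negative DMSO alone.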
# CTSL1 counter: counter-screen for PFM18AAP inhibitors: inhibitors of F. hepatica cathepsin L1. recombinant F. hepatica cathepsin L1, Z-Leu-Arg-MCA fluorescence. inhibition, % at 5.96 µM. hit rate 0.49% among 300,000;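 active = inhibition above the mean of all tested compounds plus 3 SD, set per screening campaign, cut at about 17% in these data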;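 note: 0% = plate median of test compound wells and 100% = 1 µM Z-Phe-Ala-diazomethylketone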
# CHOP inhibitor: blocks CHOP induction under ER stress; AID 2732; hit rate 3.8% among 220,000; CHO-K1 CHOP-promoter luciferase, tunicamycin-induced, 15-18 h; inhibition, % at 10 µM;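 active = compounds that reduced the stress-induced luciferase reporter signal by more than about 70% of percent inhibition, limit read from the data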;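 note: 0% = tunicamycin plus vehicle and 100% = wells without tunicamycin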
# UCH37 inh: blocks the human deubiquitinase UCH37; Q9Y5K5; purified proteasome/UCH37, Ub-AMC cleavage fluorescence; inhibition, % (no concentration beside the values); hit rate 0.33% among 330,000;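 active = mean inhibition over replicate wells above about 20%, limit read from the data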;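 note: 0% = compound-free wells with enzyme and 100% = wells lacking proteasome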
# Target sequence (Q9Y5K5 whole entry, looked up): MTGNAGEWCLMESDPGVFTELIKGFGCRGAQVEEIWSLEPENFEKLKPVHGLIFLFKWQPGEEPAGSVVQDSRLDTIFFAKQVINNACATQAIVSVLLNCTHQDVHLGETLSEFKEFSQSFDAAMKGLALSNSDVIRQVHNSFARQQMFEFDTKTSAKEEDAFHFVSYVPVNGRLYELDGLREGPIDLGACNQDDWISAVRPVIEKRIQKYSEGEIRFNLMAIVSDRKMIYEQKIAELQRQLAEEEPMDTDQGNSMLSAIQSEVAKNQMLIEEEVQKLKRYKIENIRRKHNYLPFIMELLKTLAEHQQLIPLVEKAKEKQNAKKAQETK
#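 Assay system: Proteasome-bound UCH37. Buffer or medium: pH 7.4 Tris-HCl (50 mM) with ovalbumin, ATP-MgCl2, DTT. Incubation: 30 min preincubation with enzyme, 25 min cleavage at room temperature. Measured by: fluorescence, ex 355 nm, em 460 nm. Read-out basis: percent inhibition. Control set: wells without proteasome as full block, compound-free enzyme plus substrate as uninhibited.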
# CHOP inh conf: confirmation of CHOP induction inhibitors; shares compounds with CHOP inhibitor; CHO-CHOP promoter luciferase reporter, tunicamycin-induced, luminescence; inhibition, % at 10 µM; hit rate 45% among 2,100; AID 504437;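 active = mean of three repeat readings of reporter signal inhibition above a set limit, cut at about 70% in these data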;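 note: 0% = tunicamycin plus vehicle and 100% = wells lacking tunicamycin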
# * hit, by the source's call; i = inactive; . = no result shown; ! = repeats disagree.
SMILES,XBP1 UPR activ,CHOP UPR activ,CTSL1 counter,CHOP inhibitor,UCH37 inh,CHOP inh conf
Oc1ccc(/C=C/c2ccc3ccccc3n2)cc1,-7.1,-6.7,7.0,57.9,-115.1,.
CCCCCCCCNC(C)C(O)c1ccc(SC(C)C)cc1 (stereo unspecified),-3.8,4.9,0.7,108.5*,1.7,128.4*
CNc1oc(-c2ccc(C)cc2)nc1P(=O)(c1ccccc1)c1ccccc1,2.2,1.3,2.0,106.6*,1.1,42.8
CCCCn1c(/N=C/c2c[nH]c3ccccc23)nc2ccccc21,-1.8,0.2,2.4,111.0*,.,116.7*
COc1ccc(/C=C2\CCC(C3CCCC3)C2=O)c(OC)c1OC (stereo unspecified),5.1,2.3,5.9,.,4.8,.
Clc1ccccc1-c1ccc(C=NNc2nncc(-c3ccccc3)n2)o1,.,.,.,.,8.2,.
Cc1cc(/C=C2\C(=O)NN(c3ccccc3)C2=O)c(C)n1-c1ccccc1O,2.2,5.3,4.1,96.4*,9.7,14.6
Cc1ccc(OCC(=O)NN=Cc2c(C)n(C)c3ccccc23)c([N+](=O)[O-])c1,.,.,.,.,3.3,.
O=C(Nc1ccc(C(F)(F)F)cc1)c1cccnc1N1CCOCC1,-0.5,1.3,-0.3,-8.0,1.4,.
CCCCOC(=O)c1cc(C)nc2ccc(Br)cc12,4.0,0.4,-5.0,30.0,3.2,.
CNC(=S)N/N=C/c1ccc(-c2cccc(C(=O)O)c2)o1,-3.5,0.6,3.3,-11.1,.,.
O=C(CCc1ccccc1)NC(NC(=S)Nc1cccc(Cl)c1)C(Cl)(Cl)Cl (stereo unspecified),-1.0,9.8,1.6,39.5,1.0,.
COc1ccc(-c2[nH]ncc2N=Nc2cc(C)cc(C)c2)cc1,1.9,2.1,2.6,104.5*,6.9,102.3*
O=C1C2=C(NC(=S)NC2c2ccc(Cl)cc2)NC(c2ccc(Cl)cc2)N1c1ccc(Cl)cc1 (stereo unspecified),8.9,3.9,2.0,98.0*,0.2,53.0
CCOC(=O)C(C)Oc1cccc2c(=O)n(CC(=O)Nc3ccc(OCC)cc3)ccc12 (stereo unspecified),-2.3,-2.2,1.7,105.8*,-1.5,61.1
Nc1c(C(=O)Nc2ccccc2)c2nc3ccccc3nc2n1CCCN1CCOCC1,1.1,4.0,5.9,99.9*,-25.7,39.2
COc1cc(/C=C2/CCCC(C(=O)C(F)(F)F)=C2O)ccc1O,-0.5,0.2,-3.4,7.7,1.8,.
CCS(=O)(=O)N1CCC(C(=O)NCc2ccc3c(c2)OCO3)CC1,1.3,-0.3,5.5,20.1,3.0,.
Cc1ccc(C2CC2c2n[nH]c(=S)n2-c2ccc(Cl)cc2)cc1 (stereo unspecified),0.5,-0.5,-0.6,105.5*,5.5,-2.1
Cc1ccc(OCC(=O)N2CCN(c3nnc(-c4ccc(C)cc4)c4ccccc34)CC2)cc1,-2.1,2.7,1.3,97.4*,3.1,74.6*
CCn1c(C)nc2cc(-c3nc4n(n3)Cc3ccccc3-4)ccc21,-14.8,-12.4,-1.1,.,6.2,138.5*
CN1/C(=C\C=NNC(=O)c2cccnc2)C(C)(C)c2ccccc21,.,.,.,.,11.0,.
CCn1c(SCC(=O)NN=C/C=C\c2ccccc2[N+](=O)[O-])nc2ccccc21,.,.,.,.,1.8,.
O=C(/C=C/c1cccc(Cl)c1)c1nc2ccccc2[nH]1,26.2,11.7,4.8,102.4*,1.2,-123.2
O=C(N/N=C/c1ccc([N+](=O)[O-])s1)c1cccc(Br)c1,1.0,-1.6,0.9,97.3*,.,61.2
SMILES,XBP1 UPR activ,CHOP UPR activ,CTSL1 counter,CHOP inhibitor,UCH37 inh,CHOP inh conf
Cc1ccc(C2CC2c2n[nH]c(=S)n2-c2cccc(C)c2)cc1 (stereo unspecified),0.3,-0.6,3.2,18.7,1.6,.
Cc1ccc2[nH]c(=O)c3cc(C(=O)N(C)c4ccccc4C)sc3c2c1,5.3,-0.9,2.6,101.2*,-13.0,2.0
Cc1cccc(C)c1OCC(=O)N=Nc1c(O)[nH]c2ccc(Br)cc12,24.1,0.6,0.0,-9.9,6.3,.
Cc1ccc(NC(=O)Cn2nnc(C(=O)Nc3ccc(C)c(C)c3)c2N)cc1,4.5,2.1,1.9,96.9*,2.4,44.6
O=C1NCCCC1C(=O)NN=Cc1cccc(Cl)c1 (stereo unspecified),.,.,.,.,4.2,.
O=C(c1ccc(COc2ccc3ccccc3c2)o1)N1N=C(C(F)F)CC1(O)C(F)F (stereo unspecified),-0.6,-0.8,-2.1,111.4*,2.8,55.5
Cc1ccc(NCC(=O)N/N=C\C(Br)=C\c2ccccc2)cc1,-2.7,1.1,-4.2,110.4*,.,10.1
C=C1C(=O)O[C@@H]2C[C@@H](C)[C@@H]3C=CC(=O)[C@@]3(C)[C@@H](OC(C)=O)[C@H]12,-8.6,-8.0,-2.7,107.4*,1.4,120.3*
O=c1nccc(NN=Cc2ccccc2)[nH]1,.,.,.,.,2.4,.
CC(=O)Nc1ccc(NC2=CC(=O)c3ccccc3C2=O)cc1,0.0,6.2,0.5,.,7.7,.
CCOCCCNC(=O)/C(C#N)=C/c1ccc([N+](=O)[O-])o1,-6.8,-6.5,-0.8,106.6*,-40.2,36.7
CCOc1cc(CNc2ccc(N3CCCCC3)cc2)cc(Br)c1OCC(=O)NC(C)(C)C,-2.9,2.4,-2.5,16.8,1.7,.
COc1cccc(-c2cc(C(F)(F)F)nc(N3CCC(C)CC3)n2)c1,-0.7,-0.1,0.0,16.4,-41.9,.
O=C1Nc2ccccc2C1=Nc1sc2c(c1C(=O)Nc1ccccc1)CCCC2,.,.,.,.,5.0,.
O=C(Nc1ccc(-c2nc3ccccc3o2)cc1)c1ccc(N2CCOCC2)c([N+](=O)[O-])c1,-5.8,-6.2,4.7,101.0*,2.5,114.3*
Cc1cc(C)cc(OCc2ccc(C(=O)N3N=C(C(F)F)CC3(O)C(F)F)o2)c1 (stereo unspecified),1.7,0.4,-3.3,102.1*,.,57.3
CCCN(CCC)C(=O)CSc1nc2ccccc2c(=O)n1C1CCCC1,-4.2,-1.7,0.6,97.5*,5.0,4.1
COc1ccc(NC(=O)c2cc(-c3cc(C)cc(C)c3O)n[nH]2)cc1Cl,2.5,-0.3,1.0,103.5*,1.4,102.0*
Cc1nc2ccc(NC(=O)CCS(=O)(=O)c3ccccc3)cc2s1,0.3,2.1,3.9,-10.8,-0.5,.
OC(COCC(F)(F)C(F)(F)C(F)(F)C(F)F)Cn1c2ccccc2c2ccccc21 (stereo unspecified),2.3,4.3,2.5,107.7*,1.3,109.6*
Oc1ccc(/C=N/Nc2nc(-c3ccc(Cl)cc3)cc(C(F)(F)F)n2)cc1,3.2,5.2,7.5,102.3*,.,98.1*
N#Cc1c(N=Cc2ccc(Br)s2)sc2c1CCC2,.,.,.,.,-0.4,.
